We go through 2 compounds from ChEMBL document CHEMBL4834403, “Design and Synthesis of Novel Epigenetic Inhibitors Targeting Histone Deacetylases, DNA Methyltransferase 1, and Lysine Methyltransferase G9a with In Vivo Efficacy in Multiple Myeloma” (J Med Chem, 2021).

One data set concerns NCI-H929. Description: Antiproliferative activity against human NCI-H929 cells assessed as inhibition of cell proliferation measured up to 72 hrs by CellTiter96 Aqueous one reagent based assay. The format is functional. As to conditions: NCI-H929, 72 h, time hrs <=72.
The nature of data set [1]: Antiproliferative activity against human KMS-28BM cells assessed as inhibition of cell proliferation measured up to 72 hrs by CellTiter96 Aqueous one reagent based assay. The settings on record: time hrs <=72. The format is functional.
In the next data set the test system is JJN-3. Kind of data set: Antiproliferative activity against human JJN-3 cells assessed as inhibition of cell proliferation measured up to 72 hrs by CellTiter96 Aqueous one reagent based assay. The data set is classed as functional. As to conditions: JJN-3, 72 h, time hrs <=72.
In another data set the target is Histone deacetylase 1 (Homo sapiens, UniProt Q13547). Description: Inhibition of full length human C-terminal His-tagged/C-terminal Flag-tagged HDAC1 using fluorogenic acetylated peptide as substrate incubated for 30 mins by fluorescence plate reader assay.
Sequence of Histone deacetylase 1 (Q13547 whole entry): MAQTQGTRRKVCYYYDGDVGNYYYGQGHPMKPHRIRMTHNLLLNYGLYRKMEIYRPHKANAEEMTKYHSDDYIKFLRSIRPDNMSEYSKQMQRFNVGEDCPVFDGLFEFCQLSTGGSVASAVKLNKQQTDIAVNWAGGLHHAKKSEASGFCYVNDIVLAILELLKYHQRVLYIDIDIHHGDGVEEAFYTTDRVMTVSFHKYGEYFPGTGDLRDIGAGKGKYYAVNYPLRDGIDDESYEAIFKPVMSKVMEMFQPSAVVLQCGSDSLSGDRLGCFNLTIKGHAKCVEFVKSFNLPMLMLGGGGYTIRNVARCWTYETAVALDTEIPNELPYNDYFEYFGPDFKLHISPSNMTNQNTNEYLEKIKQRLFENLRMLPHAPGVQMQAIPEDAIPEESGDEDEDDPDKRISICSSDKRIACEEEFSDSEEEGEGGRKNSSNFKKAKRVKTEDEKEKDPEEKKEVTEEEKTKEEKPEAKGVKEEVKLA
In data set [2] the target is Histone deacetylase 3/Nuclear receptor corepressor 2 (HDAC3/NCoR2) (Homo sapiens, UniProt O15379). Kind of data set: Inhibition of full length human C-terminal His-tagged HDAC3/human N-terminal GST-agged NCOR2 using fluorogenic acetylated peptide as substrate incubated for 30 mins by fluorescence plate reader assay. The data set is classed as protein-complex assay.
Sequence of Histone deacetylase 3/Nuclear receptor corepressor 2 (HDAC3/NCoR2) (O15379 whole entry): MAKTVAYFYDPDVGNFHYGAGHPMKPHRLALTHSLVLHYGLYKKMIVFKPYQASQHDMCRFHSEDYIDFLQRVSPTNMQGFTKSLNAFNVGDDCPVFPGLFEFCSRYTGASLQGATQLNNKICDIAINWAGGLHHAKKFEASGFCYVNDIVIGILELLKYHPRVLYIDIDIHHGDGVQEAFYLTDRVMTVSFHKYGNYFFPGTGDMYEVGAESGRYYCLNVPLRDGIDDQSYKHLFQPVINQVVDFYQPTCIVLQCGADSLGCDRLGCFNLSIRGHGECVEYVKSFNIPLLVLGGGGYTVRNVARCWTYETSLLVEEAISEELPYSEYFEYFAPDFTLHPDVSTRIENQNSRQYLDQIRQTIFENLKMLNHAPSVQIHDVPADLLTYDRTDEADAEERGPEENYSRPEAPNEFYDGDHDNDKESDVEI
Sequence of Histone deacetylase 3/Nuclear receptor corepressor 2 (HDAC3/NCoR2) (Q9Y618 whole entry, further chain): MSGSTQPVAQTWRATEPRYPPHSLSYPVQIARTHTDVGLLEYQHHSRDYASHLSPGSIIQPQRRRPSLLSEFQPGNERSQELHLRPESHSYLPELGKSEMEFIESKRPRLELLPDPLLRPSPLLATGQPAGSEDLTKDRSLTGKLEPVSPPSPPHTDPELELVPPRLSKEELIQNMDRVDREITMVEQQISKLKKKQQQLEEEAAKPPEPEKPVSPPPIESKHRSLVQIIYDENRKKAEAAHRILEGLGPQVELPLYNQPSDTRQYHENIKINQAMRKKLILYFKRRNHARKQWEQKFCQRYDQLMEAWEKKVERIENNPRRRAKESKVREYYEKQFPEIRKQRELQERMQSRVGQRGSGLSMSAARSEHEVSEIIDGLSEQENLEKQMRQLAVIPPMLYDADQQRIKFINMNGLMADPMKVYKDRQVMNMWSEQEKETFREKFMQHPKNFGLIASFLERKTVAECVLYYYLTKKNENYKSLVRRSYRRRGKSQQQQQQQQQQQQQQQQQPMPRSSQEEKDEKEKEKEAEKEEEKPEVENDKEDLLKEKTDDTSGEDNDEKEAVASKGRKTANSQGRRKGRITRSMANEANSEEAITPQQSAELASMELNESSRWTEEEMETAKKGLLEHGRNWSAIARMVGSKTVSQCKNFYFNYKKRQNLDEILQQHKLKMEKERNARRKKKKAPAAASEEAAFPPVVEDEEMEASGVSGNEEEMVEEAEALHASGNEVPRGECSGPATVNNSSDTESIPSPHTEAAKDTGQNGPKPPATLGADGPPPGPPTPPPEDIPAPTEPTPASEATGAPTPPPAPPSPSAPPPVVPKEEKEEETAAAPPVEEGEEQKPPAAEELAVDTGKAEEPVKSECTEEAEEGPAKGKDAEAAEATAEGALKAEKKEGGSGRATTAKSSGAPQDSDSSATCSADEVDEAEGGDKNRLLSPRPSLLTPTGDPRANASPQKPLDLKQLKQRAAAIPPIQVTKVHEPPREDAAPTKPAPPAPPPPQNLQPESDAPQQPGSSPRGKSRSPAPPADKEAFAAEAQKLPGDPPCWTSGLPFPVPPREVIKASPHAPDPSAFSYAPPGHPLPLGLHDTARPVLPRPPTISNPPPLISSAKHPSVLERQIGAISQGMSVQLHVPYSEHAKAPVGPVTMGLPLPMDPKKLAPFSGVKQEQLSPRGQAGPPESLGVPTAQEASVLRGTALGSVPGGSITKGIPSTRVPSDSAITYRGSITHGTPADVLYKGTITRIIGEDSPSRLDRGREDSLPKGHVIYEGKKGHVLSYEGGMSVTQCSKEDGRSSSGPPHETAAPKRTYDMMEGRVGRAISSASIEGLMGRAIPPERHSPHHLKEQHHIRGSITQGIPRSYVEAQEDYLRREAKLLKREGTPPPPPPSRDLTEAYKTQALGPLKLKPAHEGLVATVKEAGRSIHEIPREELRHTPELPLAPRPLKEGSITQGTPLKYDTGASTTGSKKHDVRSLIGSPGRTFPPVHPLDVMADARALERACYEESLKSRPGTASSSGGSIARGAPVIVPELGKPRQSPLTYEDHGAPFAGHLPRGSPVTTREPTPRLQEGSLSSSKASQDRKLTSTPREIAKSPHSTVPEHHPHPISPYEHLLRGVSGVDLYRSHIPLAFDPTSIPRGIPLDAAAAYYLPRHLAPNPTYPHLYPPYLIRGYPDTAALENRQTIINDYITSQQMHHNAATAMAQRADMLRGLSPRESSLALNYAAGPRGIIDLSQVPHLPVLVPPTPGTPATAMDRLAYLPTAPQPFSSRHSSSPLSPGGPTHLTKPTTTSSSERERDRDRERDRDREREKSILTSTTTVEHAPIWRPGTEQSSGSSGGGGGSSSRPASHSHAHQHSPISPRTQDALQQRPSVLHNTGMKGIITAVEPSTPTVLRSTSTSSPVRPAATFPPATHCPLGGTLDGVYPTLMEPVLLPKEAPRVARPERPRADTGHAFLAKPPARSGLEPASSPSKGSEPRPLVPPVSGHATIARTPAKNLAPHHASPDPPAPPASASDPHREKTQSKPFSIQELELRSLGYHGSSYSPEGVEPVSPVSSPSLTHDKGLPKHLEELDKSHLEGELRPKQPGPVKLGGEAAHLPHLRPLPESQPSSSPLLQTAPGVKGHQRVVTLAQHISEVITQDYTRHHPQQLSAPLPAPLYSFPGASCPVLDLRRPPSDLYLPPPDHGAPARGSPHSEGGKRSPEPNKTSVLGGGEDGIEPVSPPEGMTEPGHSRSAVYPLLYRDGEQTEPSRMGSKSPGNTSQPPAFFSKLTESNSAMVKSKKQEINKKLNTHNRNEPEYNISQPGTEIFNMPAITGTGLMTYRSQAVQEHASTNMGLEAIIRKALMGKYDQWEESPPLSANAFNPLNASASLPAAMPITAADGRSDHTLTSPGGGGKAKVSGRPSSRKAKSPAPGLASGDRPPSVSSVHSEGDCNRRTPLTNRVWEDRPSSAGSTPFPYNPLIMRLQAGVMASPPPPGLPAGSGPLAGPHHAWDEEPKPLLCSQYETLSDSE
Data set [3] has as its target T1, Histone-lysine N-methyltransferase EHMT2 (Homo sapiens, UniProt Q96KQ7).
T1 sequence (Q96KQ7 whole entry): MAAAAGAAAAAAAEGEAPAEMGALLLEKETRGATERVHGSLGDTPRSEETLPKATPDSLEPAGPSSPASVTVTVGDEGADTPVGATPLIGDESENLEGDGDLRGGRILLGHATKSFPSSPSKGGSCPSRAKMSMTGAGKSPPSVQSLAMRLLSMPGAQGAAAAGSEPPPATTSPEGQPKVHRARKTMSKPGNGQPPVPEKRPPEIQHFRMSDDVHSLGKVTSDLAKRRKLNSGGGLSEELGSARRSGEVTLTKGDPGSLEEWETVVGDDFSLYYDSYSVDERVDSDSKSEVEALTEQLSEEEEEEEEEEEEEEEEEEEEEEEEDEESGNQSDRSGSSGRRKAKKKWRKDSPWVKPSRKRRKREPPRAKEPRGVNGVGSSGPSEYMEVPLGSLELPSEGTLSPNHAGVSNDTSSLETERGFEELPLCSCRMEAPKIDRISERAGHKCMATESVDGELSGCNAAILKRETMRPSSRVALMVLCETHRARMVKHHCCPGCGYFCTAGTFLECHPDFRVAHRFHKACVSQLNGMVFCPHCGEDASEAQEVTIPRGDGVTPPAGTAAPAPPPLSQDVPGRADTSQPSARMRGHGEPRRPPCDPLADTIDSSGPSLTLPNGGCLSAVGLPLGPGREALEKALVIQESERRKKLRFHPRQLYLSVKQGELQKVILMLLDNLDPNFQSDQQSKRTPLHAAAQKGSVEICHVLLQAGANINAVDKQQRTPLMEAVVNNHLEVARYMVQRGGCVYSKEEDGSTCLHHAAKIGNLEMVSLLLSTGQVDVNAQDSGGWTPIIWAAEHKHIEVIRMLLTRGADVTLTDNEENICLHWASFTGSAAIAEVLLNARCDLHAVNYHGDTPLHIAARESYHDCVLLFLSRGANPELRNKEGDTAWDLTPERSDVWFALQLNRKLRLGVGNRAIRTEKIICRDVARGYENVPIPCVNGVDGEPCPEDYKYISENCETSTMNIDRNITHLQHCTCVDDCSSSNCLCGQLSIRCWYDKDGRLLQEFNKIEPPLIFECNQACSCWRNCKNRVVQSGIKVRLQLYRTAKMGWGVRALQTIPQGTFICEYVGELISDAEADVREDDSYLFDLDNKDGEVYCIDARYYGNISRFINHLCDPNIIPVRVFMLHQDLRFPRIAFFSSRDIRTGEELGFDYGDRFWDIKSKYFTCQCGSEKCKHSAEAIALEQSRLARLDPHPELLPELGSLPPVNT
Kind of data set: Inhibition of human G9a enzyme using histone monomethyl-H3K9 peptide as substrate incubated for 1 hr in presence of SAM by TR-FRET assay.

Data set [4] concerns MM1.S. Description: Antiproliferative activity against human MM1.S cells assessed as inhibition of cell proliferation measured up to 72 hrs by CellTiter96 Aqueous one reagent based assay. The format is functional.
The test system of the next data set is THLE-2. Kind of data set: Cytotoxicity against human THLE-2 cells assessed as decrease in cell viability measured after 72 hrs by Vialight-plus cell proliferation assay. The format is cell-based. The settings on record: thle-2, 72 h. Summed up:
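Human THLE-2 cells exposed to compound for 72 h. Cytotoxicity reported as LC50 and pLC50, averaged from at least two independent experiments on different days.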

In data set [5] the target is T2, Histone-lysine N-methyltransferase EHMT2 (Homo sapiens) (UniProt Q96KQ7).
T2 sequence (whole entry): T1 sequence (Q96KQ7 whole entry)
Description: Inhibition of G9A in human MM1.S cells assessed as decrease in H3K9Me2 levels > 1 uM after 48 hrs by Western blot analysis. The format is cell-based. As to conditions: dose microM >1, time 48.0 hrs. Summed up: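 MM1.S cells exposed 48 h across a concentration range. Global H3K9Ac and H3K9me2 read by Western blot; run in duplicate.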

The test system of data set [6] is MM1.S. Description: Induction of DNA hypomethylation in human MM1.S cells assessed as CPG hypomethylation at position 3 at 2 uM measured after 5 days relative to control. As to conditions: time 5.0 day. The format is cell-based. The procedure, abridged:
(§1)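 MM1.S cells dosed every day for 5 days at 2 μM or 10 nM. DNA methylation at CpGs of the POU4F2 promoter read by pyrosequencing; run in duplicate.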

Data set [7] in a line: Permeability of the compound in PBS/EtOH buffer (70:30) incubated for 18 hrs by UV plate reader based PAMPA assay. The format is ADME. As to conditions: read-out: permeability.
In data set [8] the test system is MM1.S. Description: Induction of DNA hypomethylation in human MM1.S cells assessed as CPG hypomethylation at position 5 at 10 nM measured after 5 days relative to control. The settings on record: time 5.0 day. The format is cell-based. Summed up: as §1
In another data set the target is CYP2C19 (Homo sapiens, UniProt P33261). Kind of data set: Inhibition of CYP2C19 in human liver microsomes at 10 uM incubated for 10 mins in presence of NADPH by LC-MS/MS analysis relative to control. The format is ADME.
Sequence of CYP2C19 (P33261 whole entry): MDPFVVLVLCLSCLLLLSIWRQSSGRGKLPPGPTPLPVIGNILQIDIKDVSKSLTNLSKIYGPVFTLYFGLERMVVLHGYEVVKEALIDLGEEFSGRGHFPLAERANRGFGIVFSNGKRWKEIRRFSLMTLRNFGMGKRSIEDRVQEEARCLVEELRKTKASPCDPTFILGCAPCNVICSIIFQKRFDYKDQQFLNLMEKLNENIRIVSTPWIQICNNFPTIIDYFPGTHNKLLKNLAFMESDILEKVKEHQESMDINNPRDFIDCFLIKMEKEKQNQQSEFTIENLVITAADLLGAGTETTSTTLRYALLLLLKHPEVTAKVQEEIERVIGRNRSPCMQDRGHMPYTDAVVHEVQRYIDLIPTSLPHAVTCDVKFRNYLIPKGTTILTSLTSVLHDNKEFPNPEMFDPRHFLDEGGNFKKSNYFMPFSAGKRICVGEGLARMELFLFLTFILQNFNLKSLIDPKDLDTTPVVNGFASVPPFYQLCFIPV
Data set [9] in a line: Kinetic solubility of the compound. The format is physicochemical. The settings on record: read-out: Kinetic_solubility.
Data set [10] in a line: Half life in BALB/c RAG2-/- gammaC-/- mouse at 10 mg/kg, ip measured up to 24 hrs by UPLC-triple quadrupole MS analysis. As to conditions: in vivo. The format is ADME, organism-based.
Setting [11] is: time hrs <=72, read-out: pGI50 (converted).

Activity calls are given as the source filed them. No cut-off for these calls is given here. A value given as a limit tells only on which side of the number the result lay.

In the case of `COc1cc2c(NCC3CCN(c4ncc(C(=O)NO)cn4)CC3)cc(-c3ccc(C)o3)nc2cc1OCCCN1CCCC1`, the GI50 in the data set on NCI-H929 is 981 nM; in [1], 1300 nM; with JJN-3, 6040 nM; in the data set on MM1.S [4] (time hrs <=72, read-out: GI50), 2080 nM; with MM1.S [4] (setting [11]) it was 2090 nM. The figures for the IC50 (at Histone deacetylase 1; in data set [2]; in data set [3]) were 3 nM, 5 nM and 269 nM, respectively. The LC50 in the data set on THLE-2 was determined as 10900 nM. Besides, the pLC50 in the data set with THLE-2 was found to be 4.96. Further, the inhibition result in [5] is “Active”. Also, in the data set with MM1.S [6], the Activity came out at 15%.
Consider `COc1cc2nc(-c3ccc(C)o3)cc(NCC3CCN(c4ncc(C(=O)NO)cn4)CC3)c2cc1OC`, for which the GI50 is 103 nM with NCI-H929; 547 nM in data set [1]; 482 nM in the data set with JJN-3; 32 nM with MM1.S [4] (time hrs <=72, read-out: GI50); 31.6 nM with MM1.S [4] (setting [11]). For the same compound, the results for the IC50 (against Histone deacetylase 1; in data set [2]; in [3]) were 7 nM, 18 nM and above 10000 nM, respectively. Further, the LC50 in the data set with THLE-2 is 794 nM. Also, in the data set with THLE-2, the pLC50 is 6.1. In addition, the Papp at 18 h in data set [7] stood at 0.504 ×10⁻⁶ cm/s. Moreover, the Activity with MM1.S [8] is 10%. The inhibition at 10 min, 10 µM on CYP2C19 amounted to 5.6%. The solubility kinetic in [9] was below 0.987 µg/mL. The compound also had a half-life in [10] of 3.8 h.
